In ChEMBL document CHEMBL1667772 (Bioorg Med Chem Lett, 2011):
Calls of active or inactive are those of the source. The calls are words filed in the database; no cut-off is given here.

Experiments:
[1] = molecular target: Voltage-gated inwardly rectifying potassium channel KCNH2 (Homo sapiens, UniProt Q12809); assay: Inhibition of human ERG by patch clamp analysis
How it was run: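 hERG inhibition measured by high-throughput patch clamp; percent inhibition at 30 µM.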

[2] = molecular target: T1, Bifunctional epoxide hydrolase 2 (Homo sapiens, UniProt P34913); assay: Inhibition of human soluble epoxide hydrolase
T1 sequence (P34913 whole entry): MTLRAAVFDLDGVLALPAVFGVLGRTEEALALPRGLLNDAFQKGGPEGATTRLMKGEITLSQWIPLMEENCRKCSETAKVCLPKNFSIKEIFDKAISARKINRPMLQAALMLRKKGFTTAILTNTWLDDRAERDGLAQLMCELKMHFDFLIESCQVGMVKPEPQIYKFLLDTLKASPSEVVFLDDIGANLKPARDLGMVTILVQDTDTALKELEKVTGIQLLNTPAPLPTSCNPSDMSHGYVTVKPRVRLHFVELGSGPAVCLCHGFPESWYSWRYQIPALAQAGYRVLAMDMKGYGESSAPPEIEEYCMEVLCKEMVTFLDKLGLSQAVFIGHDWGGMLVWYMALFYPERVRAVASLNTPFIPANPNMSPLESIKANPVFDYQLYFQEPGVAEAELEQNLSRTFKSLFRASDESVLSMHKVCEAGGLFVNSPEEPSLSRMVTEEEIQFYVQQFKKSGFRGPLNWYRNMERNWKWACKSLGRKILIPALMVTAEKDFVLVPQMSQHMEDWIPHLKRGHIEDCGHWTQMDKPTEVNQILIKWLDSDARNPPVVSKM

[3] = AUC (24 hrs) in rat at 10 mg/kg, po; assay type: ADME, organism-based; parameters: time < 24 hr, dose 10 mg/kg, route oral; settings: plasma
[4] = molecular target: T1, Bifunctional epoxide hydrolase 2; assay type: cell-based, HUVEC
Cytochrome P450 1A2 = molecular target: T2, Cytochrome P450 1A2 (Homo sapiens, UniProt P05177); assay: Inhibition of CYP1A2; assay type: ADME
T2 sequence (P05177 whole entry): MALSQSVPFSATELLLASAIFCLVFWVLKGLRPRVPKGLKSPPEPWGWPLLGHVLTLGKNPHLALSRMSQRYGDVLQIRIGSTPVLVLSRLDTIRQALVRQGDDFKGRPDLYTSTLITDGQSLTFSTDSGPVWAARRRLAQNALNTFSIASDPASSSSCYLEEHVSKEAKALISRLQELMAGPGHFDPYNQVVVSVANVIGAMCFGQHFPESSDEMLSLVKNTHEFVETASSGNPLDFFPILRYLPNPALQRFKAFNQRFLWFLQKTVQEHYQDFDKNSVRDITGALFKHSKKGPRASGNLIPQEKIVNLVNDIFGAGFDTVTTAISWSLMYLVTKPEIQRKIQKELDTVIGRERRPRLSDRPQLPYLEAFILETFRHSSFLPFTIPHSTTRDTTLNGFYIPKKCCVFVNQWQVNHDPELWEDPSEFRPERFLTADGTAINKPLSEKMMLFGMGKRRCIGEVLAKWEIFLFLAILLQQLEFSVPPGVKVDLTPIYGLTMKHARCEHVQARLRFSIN

Rattus norvegicus [5] = assay: Antihypertensive activity against AngII-induced hypertension in telemetered rat assessed as decrease in diastolic blood pressure at 50 mg/kg, po; assay type: functional, organism-based; parameters: dose 50 mg/kg; settings: Artery
How it was run: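 Sprague–Dawley rats made hypertensive by continuous AngII infusion, 65 ng/min. Dosed orally twice daily as a suspension in 0.5% carboxymethylcellulose, 0.1% Tween 80. Systolic and diastolic pressure recorded continuously by telemetry and compared against vehicle control.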

[6] = Oral bioavailability in cynomolgus monkey; assay type: ADME, organism-based, Macaca fascicularis; settings: in vivo
Cytochrome P450 3A4 = Cytochrome P450 3A4 (Homo sapiens, UniProt P08684); assay: Inhibition of CYP3A4; assay type: ADME
Rattus norvegicus [7] = assay: Antihypertensive activity against AngII-induced hypertension in telemetered rat assessed as decrease in systolic blood pressure at 50 mg/kg, po; settings: Artery, read-out: INH
Mus musculus [8] = assay: Antidiabetic activity in diet induced obese mouse assessed as reduction in maximal glucose excursion at 100 mg/kg, po BID for 4 weeks; assay type: functional, organism-based; parameters: dose 100 mg/kg
How it was run: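 Male C57BL/6 mice fed 45% fat diet plus high fructose corn syrup (0.42 kcal/mL) for 6 weeks beforehand and throughout. Oral gavage BID for 12 weeks. After 4 weeks, intraperitoneal glucose 2 g/kg given 4 h post-dose.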

Cytochrome P450 2C19 = Cytochrome P450 2C19 (Homo sapiens, UniProt P33261); assay: Inhibition of CYP2C19; assay type: ADME
Cytochrome P450 2B6 = molecular target: T3, Cytochrome P450 2B6 (Homo sapiens, UniProt P20813); assay: Inhibition of CYP2B6; assay type: ADME
T3 sequence (P20813 whole entry): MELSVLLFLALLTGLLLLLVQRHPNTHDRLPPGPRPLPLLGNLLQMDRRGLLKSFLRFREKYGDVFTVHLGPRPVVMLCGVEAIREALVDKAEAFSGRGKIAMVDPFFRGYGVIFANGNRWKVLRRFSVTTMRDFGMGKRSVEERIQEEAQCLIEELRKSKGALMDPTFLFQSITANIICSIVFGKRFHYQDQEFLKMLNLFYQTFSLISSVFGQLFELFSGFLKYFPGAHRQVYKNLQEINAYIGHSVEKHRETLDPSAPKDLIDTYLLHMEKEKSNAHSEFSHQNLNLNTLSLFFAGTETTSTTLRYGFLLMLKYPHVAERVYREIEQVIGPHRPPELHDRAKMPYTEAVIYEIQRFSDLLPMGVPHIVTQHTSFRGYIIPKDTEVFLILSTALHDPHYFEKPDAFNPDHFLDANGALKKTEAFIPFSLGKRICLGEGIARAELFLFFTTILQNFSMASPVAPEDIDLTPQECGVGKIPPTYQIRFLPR

Cytochrome P450 2C9 = Cytochrome P450 2C9 (Homo sapiens, UniProt P11712); assay: Inhibition of CYP2C9; assay type: ADME
Rattus norvegicus [9] = assay: Antihypertensive activity against spontaneously hypertensive rat assessed as decrease in mean blood pressure at 100 mg/kg, po; assay type: functional, organism-based; parameters: dose 100 mg/kg
[10] = Oral bioavailability in rat; assay type: ADME, organism-based; settings: in vivo
Mus musculus [11] = assay: Inhibition of soluble epoxide hydrolase in diet induced obese mouse assessed as inhibition of EET hydrolysis at 100 mg/kg, po BID for 12 weeks measured 7 hrs post last dose

Sequence of Voltage-gated inwardly rectifying potassium channel KCNH2 (Q12809 whole entry): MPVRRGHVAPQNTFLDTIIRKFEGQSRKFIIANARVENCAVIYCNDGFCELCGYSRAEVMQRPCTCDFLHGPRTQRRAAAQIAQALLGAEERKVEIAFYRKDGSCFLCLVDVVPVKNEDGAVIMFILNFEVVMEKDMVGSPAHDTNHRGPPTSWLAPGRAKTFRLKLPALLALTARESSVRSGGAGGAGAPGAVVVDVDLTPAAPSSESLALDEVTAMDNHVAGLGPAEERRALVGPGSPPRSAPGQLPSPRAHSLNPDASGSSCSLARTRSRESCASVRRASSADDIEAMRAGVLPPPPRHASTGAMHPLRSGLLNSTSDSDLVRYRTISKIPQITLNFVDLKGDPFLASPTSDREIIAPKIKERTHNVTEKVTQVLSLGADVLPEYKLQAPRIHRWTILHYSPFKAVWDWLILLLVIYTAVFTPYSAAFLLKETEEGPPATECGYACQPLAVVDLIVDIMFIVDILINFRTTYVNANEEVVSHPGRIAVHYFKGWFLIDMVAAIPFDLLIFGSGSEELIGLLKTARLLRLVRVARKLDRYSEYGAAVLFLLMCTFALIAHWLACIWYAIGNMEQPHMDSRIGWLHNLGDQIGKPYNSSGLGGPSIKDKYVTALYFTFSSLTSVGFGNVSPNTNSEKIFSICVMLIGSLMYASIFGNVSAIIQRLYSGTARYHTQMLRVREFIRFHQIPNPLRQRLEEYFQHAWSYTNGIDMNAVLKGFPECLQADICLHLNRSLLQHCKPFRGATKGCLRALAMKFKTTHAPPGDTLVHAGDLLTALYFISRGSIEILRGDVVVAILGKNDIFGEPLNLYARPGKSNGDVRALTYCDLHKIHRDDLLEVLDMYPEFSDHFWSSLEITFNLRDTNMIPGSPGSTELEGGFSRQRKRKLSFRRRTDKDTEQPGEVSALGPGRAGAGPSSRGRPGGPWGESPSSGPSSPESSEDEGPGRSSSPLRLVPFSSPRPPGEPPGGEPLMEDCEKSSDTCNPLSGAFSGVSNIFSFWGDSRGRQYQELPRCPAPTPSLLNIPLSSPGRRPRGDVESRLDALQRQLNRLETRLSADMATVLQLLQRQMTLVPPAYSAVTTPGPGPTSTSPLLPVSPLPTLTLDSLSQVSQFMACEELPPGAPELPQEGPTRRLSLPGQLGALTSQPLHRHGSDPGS
Sequence of Cytochrome P450 2C19 (P33261 whole entry): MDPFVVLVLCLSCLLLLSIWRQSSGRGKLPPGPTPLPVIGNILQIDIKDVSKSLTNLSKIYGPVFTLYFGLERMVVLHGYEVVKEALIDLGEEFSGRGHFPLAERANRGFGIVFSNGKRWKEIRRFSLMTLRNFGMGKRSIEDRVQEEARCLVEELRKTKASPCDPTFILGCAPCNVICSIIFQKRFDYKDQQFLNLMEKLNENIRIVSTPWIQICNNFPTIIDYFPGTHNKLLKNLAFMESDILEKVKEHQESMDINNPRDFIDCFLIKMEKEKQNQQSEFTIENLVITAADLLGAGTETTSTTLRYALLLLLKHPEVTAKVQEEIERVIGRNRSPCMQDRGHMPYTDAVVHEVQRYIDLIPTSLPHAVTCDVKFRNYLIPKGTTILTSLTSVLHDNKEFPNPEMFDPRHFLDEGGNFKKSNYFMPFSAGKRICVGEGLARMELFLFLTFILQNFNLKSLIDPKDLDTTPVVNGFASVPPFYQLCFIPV
Sequence of Cytochrome P450 2C9 (P11712 whole entry): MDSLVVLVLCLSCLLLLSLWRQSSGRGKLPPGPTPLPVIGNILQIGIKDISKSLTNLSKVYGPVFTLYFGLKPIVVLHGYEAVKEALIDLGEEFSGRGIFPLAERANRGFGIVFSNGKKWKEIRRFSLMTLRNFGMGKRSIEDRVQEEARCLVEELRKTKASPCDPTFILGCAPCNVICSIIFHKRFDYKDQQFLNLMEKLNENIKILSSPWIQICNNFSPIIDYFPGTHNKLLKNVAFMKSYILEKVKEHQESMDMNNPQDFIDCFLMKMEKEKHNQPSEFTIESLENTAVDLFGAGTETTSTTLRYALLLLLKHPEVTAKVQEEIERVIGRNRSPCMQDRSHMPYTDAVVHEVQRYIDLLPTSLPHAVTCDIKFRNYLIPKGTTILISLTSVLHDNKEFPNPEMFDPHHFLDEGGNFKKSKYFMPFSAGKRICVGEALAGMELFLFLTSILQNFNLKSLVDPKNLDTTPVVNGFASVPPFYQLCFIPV
Sequence of Cytochrome P450 3A4 (P08684 whole entry): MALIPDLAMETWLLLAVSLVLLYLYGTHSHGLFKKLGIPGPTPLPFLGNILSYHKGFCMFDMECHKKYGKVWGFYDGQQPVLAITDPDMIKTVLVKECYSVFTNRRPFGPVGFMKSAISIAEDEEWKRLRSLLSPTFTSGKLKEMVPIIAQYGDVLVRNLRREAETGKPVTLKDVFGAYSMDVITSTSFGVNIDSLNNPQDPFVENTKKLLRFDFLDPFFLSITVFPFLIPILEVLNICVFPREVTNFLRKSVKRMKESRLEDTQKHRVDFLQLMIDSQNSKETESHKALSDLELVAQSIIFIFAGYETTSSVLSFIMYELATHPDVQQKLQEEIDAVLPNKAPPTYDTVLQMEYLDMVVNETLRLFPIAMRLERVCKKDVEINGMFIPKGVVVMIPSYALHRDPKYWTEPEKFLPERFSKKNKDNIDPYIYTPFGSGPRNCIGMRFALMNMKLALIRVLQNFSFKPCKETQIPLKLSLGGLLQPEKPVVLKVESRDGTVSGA

| SMILES | inhibition (INH) [1] [%] | IC50 [2] [nM] | AUC at 24 h [3] [ng·h/mL] | IC50 [4] [nM] | other results |
| --- | --- | --- | --- | --- | --- |
| CS(=O)(=O)N1CCC(NC(=O)NC23CC4CC(CC(C4)C2)C3)CC1 | -2.8 | 1.9 | 640 | 3.9 | – |
| CC(=O)N1CCC(NC(=O)NC2CCCCCC2)CC1 | 9 | 0.8 | 7840 | 27 | – |
| CC(=O)N1CCC(NC(=O)NC2CC3(C)CCC2CC3)CC1 (stereo not given) | – | 25 | 1480 | 300 | – |
| CC(=O)N1CCC(NC(=O)NC23CC4(F)CC(F)(CC(F)(C4)C2)C3)CC1 | – | 120 | – | – | – |
| CC(=O)N1CCC(NC(=O)NC2CCC(F)(F)CC2)CC1 | – | 185 | – | – | – |
| CC(=O)N1CCC(NC(=O)Nc2ccc(C(F)(F)F)cc2)CC1 | – | – | 13100 | – | – |
| CC(=O)N1CCC(NC(=O)NC23CC4CC(F)(CC(F)(C4)C2)C3)CC1 | – | 58 | – | – | – |
| CC(=O)N1CCC(NC(=O)NC2C3CCC2CC3)CC1 (stereo not given) | – | 14 | – | 120 | – |
| CC(=O)N1CCC(NC(=O)NC2CCC(C)(C)CC2)CC1 | 0.8 | 6 | – | 38 | – |
| O=C(NC1CCCCC1)NC1CCN(C(=O)c2ccccn2)CC1 | 3.4 | 6.4 | 8320 | 67 | – |
| CC(C)S(=O)(=O)N1CCC(NC(=O)Nc2ccc(OC(F)(F)F)cc2)CC1 | 11 | – | 7300 | 64 | – |
| CC(=O)N1CCC(NC(=O)NC2CCCCC2)CC1 | – | 29 | – | – | – |
| CC(=O)N1CCC(NC(=O)Nc2cccc(C(F)(F)F)c2)CC1 | 10 | – | 19600 | 226 | – |
| CC(C)S(=O)(=O)N1CCC(NC(=O)Nc2ccc(C(F)(F)F)cc2)CC1 | 13 | – | 5890 | – | – |
| CC(=O)N1CCC(NC(=O)NC2CCC(C(C)(C)C)CC2)CC1 (stereo not given) | 7 | 13 | 1780 | 270 | – |
| CC(=O)N1CCC(NC(=O)NC23CC4CC(CC(C4)C2)C3)CC1 [AR9281] | < 8 | – | 720 | – | inhibition (INH) (Cytochrome P450 1A2): Not Active; Activity (Rattus norvegicus [5]): Active; bioavailability [6]: 25%; inhibition (INH) (Cytochrome P450 3A4): Not Active; inhibition in vivo at 50 mg/kg (Rattus norvegicus [7]): 8%; Activity (Mus musculus [8]): Active; inhibition (INH) (Cytochrome P450 2C19): Not Active; inhibition (INH) (Cytochrome P450 2B6): Not Active; inhibition (INH) (Cytochrome P450 2C9): Not Active; Activity (Rattus norvegicus [9]): inactive; bioavailability [10]: 100%; Activity (Mus musculus [11]): Active |
| O=C(Nc1ccc(OC(F)(F)F)cc1)NC1CCN(C(=O)c2cccnc2)CC1 | 57 | – | 11300 | 6.7 | – |
| CS(=O)(=O)N1CCC(NC(=O)Nc2ccc(C(F)(F)F)cc2)CC1 | – | – | 6850 | – | – |
